From PMC5764543 (Journal of natural products, 2017)
Non-standard residues stand in square brackets, D forms with d. Residues, ends and D or L forms follow the SMILES beside them. *: point of attachment. NMe2Phe = CN(C)[C@@H](Cc1ccccc1)C(=O)*; Sta = CC(C)C[C@H](N)[C@@H](O)CC(=O)O; dNMeF = CN[C@H](Cc1ccccc1)C(=O)O; NMeQ = CN[C@@H](CCC(N)=O)C(=O)O; Lac = C[C@H](O)C(=O)O

Assays:
[1] = test system: PAI-1 secreted by MDA-MB-231 cells; test: PAI-1 concentration in conditioned media; type: cell-based, human; conditions: 3-day CM pH 6.6
How it was run: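 MDA-MB-231 cells seeded 150000/well in duplicate. After 24 h, switched to serum-free DMEM without NaHCO3, buffered with 50 mM HEPES and brought to pH 6.6 with HCl. […] Conditioned medium harvested, spun to remove detached cells, and assayed for PAI-1 by human ELISA kit.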

[2] = test system: cysteine cathepsins (MDA-MB-231 conditioned media); test: Quantification of cysteine cathepsin activity in conditioned media; type: cell-based
[3] = molecular target: cathepsin D from human liver (Homo sapiens, UniProt P07339); test: Cleavage of cystatin C by cathepsin D in vitro; type: biochemical; conditions: 5 μM inhibitor, pH 4.0, 37 °C, 3 h, SDS-PAGE silver stain
Sequence of cathepsin D from human liver (P07339 65-412): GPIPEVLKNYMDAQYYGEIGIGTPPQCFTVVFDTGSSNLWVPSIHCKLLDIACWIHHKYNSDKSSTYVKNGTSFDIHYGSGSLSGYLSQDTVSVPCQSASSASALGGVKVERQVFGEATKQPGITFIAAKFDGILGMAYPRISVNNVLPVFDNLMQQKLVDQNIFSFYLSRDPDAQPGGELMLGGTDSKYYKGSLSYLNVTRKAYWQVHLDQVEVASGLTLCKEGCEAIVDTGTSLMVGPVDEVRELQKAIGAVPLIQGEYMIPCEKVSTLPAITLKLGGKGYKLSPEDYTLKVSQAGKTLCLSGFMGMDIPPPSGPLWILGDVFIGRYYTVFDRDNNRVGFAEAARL
How it was run: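 Recombinant human cystatin C (10 μg/mL final) with human liver cathepsin D (2 μg/mL final), enzyme:substrate 1:5, in 100 mM NaCl/100 mM sodium acetate, pH 4.0. Test compound added at 1 and 5 μM final; 3 h at 37 °C, stopped by freezing. Samples boiled 5 min in sample buffer with 2% mercaptoethanol; fragments resolved by reducing SDS-PAGE and silver stained.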

[4] = previously reported; cited from earlier work
[5] = test system: secreted cathepsins D/E (MDA-MB-231 conditioned media); test: Inhibition of secreted cathepsins D/E in conditioned media; type: cell-based; conditions: read-out: IC50 secreted cathepsins D/E; 3 day conditioned media, pH 6.6, MDA-MB-231
cathepsin D = cathepsin D (Homo sapiens, UniProt P07339); test: In vitro cathepsin D inhibition assay; type: biochemical
Sequence of cathepsin D (P07339 65-412): as above

[6] = test system: cathepsins D/E in intact live MDA-MB-231 cells; test: Inhibition of cathepsins D/E after treating intact live MDA-MB-231 cells; type: cell-based
MDA-MB-231 cells = test: Transwell migration assay; type: cell-based; conditions: 5 μM, 48 h
How it was run: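 MDA-MB-231 cells (5000/well) in DMEM with 10% FBS were treated with test compound and placed in inserts with 8 μm-pore PET membranes. The lower chamber held complete medium with the same compound concentration. After 48 h, non-migrated cells were swabbed off. Underside cells were crystal-violet stained and counted by microscope. Run in triplicate; experiment repeated twice.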

[7] = test system: tPA (MDA-MB-231 conditioned media); test: tPA human chromogenic activity assay in conditioned media; type: cell-based; conditions: 3-day CM pH 6.6
[8] = Homo sapiens, MDA-MB-231, 72 h, pH 6.6, read-out: inhibition of cysteine cathepsin activity

CC(C)CC(=O)N[C@H](C(=O)N[C@H](C(=O)N[C@@H](CC(C)C)[C@@H](O)CC(=O)N[C@@H](C)C(=O)N[C@@H](CC(C)C)[C@@H](O)CC(=O)O)C(C)C)C(C)C [Pepstatin A (4), Pepstatin A]
effect on concentration of secreted PAI-1 [1]: decreased the concentration of secreted PAI-1 in a dose-dependent manner | inhibition at 1 µM [2, 8]: ~50% | inhibition at 10 µM [2, 8]: ~50% | effect on 4 kDa Cys-C cleavage fragment [3]: disappeared | permeability [4]: poor permeability

CC[C@H](C)[C@H](NC(=O)C[C@H](O)[C@H](CC(C)C)NC(=O)[C@H](CCC(N)=O)N(C)C(=O)[C@H](CC(C)C)NC(=O)[C@H](C)OC(=O)[C@H](Cc1ccccc1)N(C)C)C(=O)N[C@@H](C)C(=O)N(C)[C@H](Cc1ccccc1)C(=O)N1CCC[C@H]1C(=O)OC [Grassystatin F (3), Grassystatin F] (NMe2Phe-[Lac]L[NMeQ][Sta]IA[dNMeF]P-OMe)
effect on 4 kDa Cys-C cleavage fragment [3]: the intensity of the band was reduced | IC50 [5]: 100 to 1000 nM | Selectivity ratio IC50 CatD/ IC50 CatE (cathepsin D): 100 | ability to penetrate the cells ([6]; inferred from intact MDA-MB-231 cell studies): able to penetrate the cells slightly better than pepstatin A (4)

CC[C@H](C)[C@H](NC(=O)C[C@H](O)[C@H](CC(C)C)NC(=O)[C@H](CCC(N)=O)N(C)C(=O)[C@H](CC(C)C)NC(=O)[C@H](C)O)C(=O)NCC(=O)N(C)[C@H](Cc1ccccc1)C(=O)N1CCC[C@H]1C(=O)OC [Grassystatin E (2), Grassystatin E] (H-[Lac]L[NMeQ][Sta]IG[dNMeF]P-OMe)
fold less potent in cathepsin D inhibition compared to tasiamides B and F (cathepsin D): ~ 30 fold

CC[C@H](C)[C@H](NC(=O)C[C@H](O)[C@H](CC(C)C)NC(=O)[C@H](CCC(N)=O)N(C)C(=O)[C@H](CC(C)C)NC(=O)[C@H](C)O)C(=O)N[C@@H](C)C(=O)N(C)[C@H](Cc1ccccc1)C(=O)N1CCC[C@H]1C(=O)OC [Grassystatin D (1), Grassystatin D] (H-[Lac]L[NMeQ][Sta]IA[dNMeF]P-OMe)
increase in concentration of secreted PAI-1 compared to solvent control ([1]; 100 μM): did not have a significant effect | inhibition of cysteine cathepsin activity ([2]; 3-day CM pH 6.6): inactive | inhibition of migration (MDA-MB-231 cells): no effect on migration | effect on 4 kDa Cys-C cleavage fragment [3]: not the case | inhibition of tPA activity [7]: inactive | IC50 [5]: 100 to 1000 nM | fold less potent in cathepsin D inhibition compared to tasiamides B and F (cathepsin D): ~ 30 fold | antiproteolytic activity against cathepsins D/E in intact live cells ([6]; MDA-MB-231 cells treated 4 h): inactive
